Measured values of several laboratories.
Each line is one published result; the experiments were not run side by side.
Organism: Leishmania donovani
Effect on: parasite growth

Compound | method | cells | tested at | time | setting | measurement | result
CCCCCCCCCCCCCCCCOP(=O)([O-])OCC[N+](C)(C)C | resazurin |  | 25 µM | 72 h | promastigote | inhibition | 100%
COc1ccccc1-c1n[nH]c2nc(N[C@H]3CC[C@H](NS(=O)(=O)CCCOCCOCCN)CC3)ncc12 |  |  |  |  | amastigote | EC50 | 4210 nM
c1ccc(-c2nc(N3CCCC3)c3ccccc3n2)nc1 |  | THP-1 |  |  | intracellular, amastigote | IC50 | 2500 nM
COc1ccccc1-c1n[nH]c2nc(NC3CCN(C(=O)Cc4ccc(OCCOCCNC(=O)OC(C)(C)C)cc4)CC3)ncc12 |  | THP-1 |  |  | intracellular, amastigote | EC50 | 4510 nM
COc1cc(NC(C)CCCNC(=S)NCCCC(C)Nc2cc(OC)cc3cccnc23)c2ncccc2c1.Cl.Cl (stereo not drawn) | resazurin |  |  |  | promastigote | IC50 | 4 to 9 µg/mL
CCCCCCCC/C=C\CCCCCCCCCCCCOP(=O)([O-])OCC[N+](C)(C)C | resazurin |  | 50 µM | 72 h | promastigote | inhibition | 108%
c1ccc(CN2CCN(c3nc(-c4ccccn4)nc4ccccc34)CC2)cc1 | imaging | THP-1 |  |  | intracellular, amastigote | IC50 | 2600 nM
COc1ccccc1-c1n[nH]c2nc(N[C@H]3CC[C@H](NS(=O)(=O)CCCOCCOCCNC(=O)OC(C)(C)C)CC3)ncc12 |  |  |  |  | amastigote | EC50 | 1360 nM
C[C@@H]1[C@H](O)[C@@H](C)/C=C/C=C/C=C/C=C/C=C/C=C/C=C/[C@H](O[C@@H]2O[C@H](C)[C@@H](O)[C@H](N)[C@@H]2O)C[C@@H]2O[C@](O)(C[C@@H](O)C[C@@H](O)[C@H](O)CC[C@@H](O)C[C@@H](O)CC(=O)O[C@H]1C)C[C@H](O)[C@H]2C(=O)O | MTT |  |  | 48 h | amastigote | IC90 | 1800 nM
COc1cc(NC(C)CCCNC(=S)NCCCC(C)Nc2cc(OC)cc3ccc(C(C)(C)C)nc23)c2nc(C(C)(C)C)ccc2c1.Cl.Cl (stereo not drawn) | resazurin |  |  |  | promastigote | IC90 | 20 to 31 µg/mL
COc1ccccc1-c1n[nH]c2nc(NC3CCN(C(=O)Cc4ccc(OCCOCCN)cc4)CC3)ncc12 |  |  |  |  | amastigote | EC50 | 1990 nM
N=C(N)c1ccc(OCCCCCOc2ccc(C(=N)N)cc2)cc1 | resazurin |  |  | 72 h | promastigote | IC90 | 8.77 µg/mL
